Laboratory results reported in ChEMBL document CHEMBL1135533, “Synthesis and in vitro studies of novel pyrimidinyl peptidomimetics as potential antimalarial therapeutic agents” (J Med Chem, 2002).
≈ marks a conversion by molar mass, not a printed value.

Key:
Colon cell line = experiment: In vitro inhibition of cell growth in human colon cell line.; type: functional, cell-based
How it was run: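 SW620 colon cells grown and tested in RPMI-1640 with 10% FBS. Serially diluted compound was placed in wells, cells were seeded straight onto it, and solvent blanks were included. After 72 h, cells were fixed with cold TCA (10% final) for 1 h at 4 °C, stained 30 min with 0.4% SRB in 1% acetic acid, and bound dye was solubilized in 10 mM Tris base, pH 10.5.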

Neuronal cell line = experiment: In vitro inhibition of cell growth in human neuronal cell line.; type: functional, cell-based
Plasmodium falciparum [1] = experiment: Inhibitory activity against chloroquine-sensitive Plasmodium falciparum D6 (CDC/Sierra Leone I); type: functional, organism-based
How it was run: (§1)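 Drug stocks in DMSO, diluted 400-fold into RPMI 1640 with 25 mM Hepes, 32 mM NaHCO3 and 10% Albumax I, then 2-fold serial dilutions (over 11 concentrations). Parasites exposed 48 h at 37 °C under 5% O2/5% CO2/90% N2, then [3H]hypoxanthine added for a further 18 h. Uptake counted by scintillation; IC50 from nonlinear regression logistic dose-response fit.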

Plasmodium falciparum [2] = experiment: Inhibitory activity against chloroquine-resistant Plasmodium falciparum W-2 Indochina III; type: functional, organism-based; how it was run: as §1

SMILES	IC50 (Colon cell line) [µg/mL]	IC50 (Neuronal cell line) [µg/mL]	IC50 (Plasmodium falciparum [1]) [µg/mL]	IC50 (Plasmodium falciparum [2]) [µg/mL]
COC(=O)/C(=C/Cn1c(-c2ccccc2)ncc(NC(=O)OCc2ccccc2)c1=O)COC(=O)c1ccccc1	13.5 (≈ 24.4 µM)	2.6 (≈ 4.7 µM)	0.027 (≈ 0.0488 µM)	0.028 (≈ 0.0506 µM)
COC(=O)/C(=C/Cn1c(-c2ccccc2)ncc(NC(=O)OCc2ccccc2)c1=O)COC(C)=O	> 50	0.92 (≈ 1.87 µM)	0.017 (≈ 0.0346 µM)	0.017 (≈ 0.0346 µM)
COC(=O)/C(=C/[C@H](C)NC(=O)Cn1c(-c2ccccc2)ncc(NC(=O)OCc2ccccc2)c1=O)COC(C)=O	1.6 (≈ 2.84 µM)	1.1 (≈ 1.96 µM)	0.009 (≈ 0.016 µM)	0.01 (≈ 0.0178 µM)
COC(=O)/C(=C/Cn1c(-c2ccccc2)ncc(NC(=O)OCc2ccccc2)c1=O)COC(=O)c1ccc([N+](=O)[O-])cc1	7.6 (≈ 12.7 µM)	1.75 (≈ 2.92 µM)	0.024 (≈ 0.0401 µM)	0.024 (≈ 0.0401 µM)
COC(=O)/C(=C/Cn1c(-c2ccccc2)ncc(NC(=O)N2CCN(C(C)=O)CC2)c1=O)COC(C)=O	> 50	13.8 (≈ 27 µM)	0.017 (≈ 0.0332 µM)	0.018 (≈ 0.0352 µM)
COC(=O)/C(=C/Cn1c(-c2ccccc2)ncc(NC(=O)OCc2ccccc2)c1=O)CO	> 50	0.95 (≈ 2.11 µM)	0.016 (≈ 0.0356 µM)	0.017 (≈ 0.0378 µM)
